We go through four compounds from ChEMBL document CHEMBL4390663, “Cationic biaryl 1,2,3-triazolyl peptidomimetic amphiphiles: synthesis, antibacterial evaluation and preliminary mechanism of action studies” (Eur J Med Chem, 2019).

The test system of series [1] is Staphylococcus aureus. Kind of series: Antibacterial activity against methicillin-resistant Staphylococcus aureus NCTC 10442 incubated for 24 hrs by CLSI method. Type of series: functional. Conditions: NCTC 10442, 24 h. In short, it runs like this:
(§1)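 Broth microdilution per CLSI aerobic guidance in Mueller Hinton broth, ambient air, 35 °C for 24 h. DMSO stocks were diluted in water, then serially diluted with double-strength broth inoculum added, for final 0.25–128 μg/mL. […] MIC was read visually as the lowest concentration inhibiting growth; the modal value of triplicates was recorded.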

For series [2], the system named is Acinetobacter baumannii. Kind of series: Antimicrobial activity against Acinetobacter baumannii ATCC 19606 incubated for 18 hrs by CLSI method. Type of series: functional. In short, it runs like this: (§2)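 Screen run by CO-ADD: mid-log cultures in cation-adjusted MHB, 5 × 10^5 CFU/mL, compounds at up to 32 μg/mL in 1:2 serial dilutions (8 steps), final DMSO ≤0.5%, duplicate. 37 °C for 18 h without shaking; OD600 read against media-only and untreated-bacteria references. MIC = lowest concentration giving ≥80% inhibition; colistin standard.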

In series [3] the test system is Streptococcus pneumoniae. The experiment in a line: Antibacterial activity against MDR Streptococcus pneumoniae ATCC 700677 incubated for 18 hrs by CLSI method. Type of series: functional. Particulars: ATCC 700677, 18 h.
In series [4] the test system is Staphylococcus aureus. Kind of series: Antimicrobial activity against vancomycin resistant Staphylococcus aureus NARSA VRS10 incubated for 18 hrs by CLSI method. The series is classed as functional. Conditions: NARSA VRS10, 18 h.
For series [5], the system named is Staphylococcus aureus. The experiment in a line: Antimicrobial activity against methicillin-resistant Staphylococcus aureus ATCC 43300 incubated for 18 hrs by CLSI method. Conditions: ATCC 43300, 18 h. The series is classed as functional.
Series [6] relates to Enterococcus faecalis. Kind of series: Antibacterial activity against Enterococcus faecalis ATCC 29212 incubated for 24 hrs by CLSI method. The series is classed as functional. Particulars: ATCC 29212, 24 h.
In series [7] the test system is Enterococcus faecalis. Kind of series: Antimicrobial activity against vancomycin-resistant Enterococcus faecalis clinical isolate incubated for 18 hrs by CLSI method. The series is classed as functional.
Series [8] has as its system Pseudomonas aeruginosa. The experiment in a line: Antimicrobial activity against Pseudomonas aeruginosa ATCC 27853 incubated for 18 hrs by CLSI method. Type of series: functional. In short, it runs like this: as §2
The test system of series [9] is Streptococcus pneumoniae. Kind of series: Antibacterial activity against Streptococcus pneumoniae ATCC 49619 incubated for 24 hrs by CLSI method. The series is classed as functional. Particulars: ATCC 49619, 24 h. In short, it runs like this: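 CLSI broth microdilution in MHB with 2.5% lysed horse blood, 5% CO2, 35 °C, 24 h. Compounds from 5 mg/mL DMSO stocks diluted in water plus double-strength broth; final 0.25–128 μg/mL. […] Triplicate; modal MIC read visually as lowest growth-inhibiting concentration.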

For series [10], the system named is Clostridioides difficile. The experiment in a line: Antibacterial activity against Clostridium difficile NSW132 RT027 incubated for 48 hrs by CLSI method. The series is classed as functional. Particulars: NSW132 RT027, 48 h. In outline: (§3)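 Broth microdilution per CLSI anaerobe method in pre-reduced (2-4 h) Brucella broth with haemin and vitamin K, 35 °C anaerobically for 48 h. Compounds from 5 mg/mL DMSO stocks, twofold dilutions in water mixed with double-strength broth; final 0.25–128 μg/mL. […] Triplicate; modal MIC read visually as lowest concentration inhibiting growth.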

Series [11] deals with Staphylococcus aureus. Kind of series: Antimicrobial activity against Staphylococcus aureus ATCC 29213 incubated for 24 hrs by CLSI method. Type of series: functional. Conditions: ATCC 29213, 24 h. In outline:
as §1

Series [12] concerns Staphylococcus aureus. Kind of series: Antimicrobial activity against glycopeptide intermediate susceptible Staphylococcus aureus NRS17 incubated for 18 hrs by CLSI method. The series is classed as functional. Particulars: NRS17, 18 h.
Series [13] relates to Staphylococcus aureus. The experiment in a line: Antimicrobial activity against glycopeptide intermediate susceptible/methicillin-resistant Staphylococcus aureus NRS1 incubated for 18 hrs by CLSI method. The series is classed as functional. Particulars: NRS1, 18 h.
Series [14] relates to Klebsiella pneumoniae. The experiment in a line: Antibacterial activity against Klebsiella pneumoniae 700603 incubated for 18 hrs by CLSI method. Type of series: functional. In outline: as §2
Series [15] deals with Staphylococcus aureus. Kind of series: Antimicrobial activity against methicillin-resistant Staphylococcus aureus clinical isolate incubated for 18 hrs by CLSI method. The series is classed as functional.
Series [16] in a line: Cytotoxicity against human HEK293 cells assessed as reduction in cell growth incubated for 20 hrs by resazurin dye-based fluorometric assay. In short, it runs like this: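 HEK293 cells, 5000 per well in DMEM + 10% FBS, exposed to compounds (top 32 μg/mL, 1:2 serial dilution ×8, ≤0.5% DMSO, duplicate) for 20 h at 37 °C, 5% CO2. Resazurin added (2.3 μg/mL final), 3 h further; fluorescence ex 560/em 590 nm. CC50 from sigmoidal dose-response fit against log concentration; tamoxifen standard.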
On the technique in general: Alamar Blue is a resazurin reagent that responds to reducing activity.

Series [17] has as its system Escherichia coli. The experiment in a line: Antibacterial activity against Escherichia coli ATCC 25922 incubated for 18 hrs by CLSI method. The series is classed as functional. In outline: as §2
Series [18] relates to Staphylococcus aureus. The experiment in a line: Antimicrobial activity against Staphylococcus aureus ATCC 43300 incubated for 18 hrs by CLSI method. Particulars: ATCC 43300, 18 h. Type of series: functional.
Series [19] deals with Clostridioides difficile. The experiment in a line: Antibacterial activity against Clostridium difficile ATCC 700057 incubated for 48 hrs by CLSI method. Particulars: ATCC 700057, 48 h. The series is classed as functional. In outline: as §3
Series [20] has as its system Staphylococcus aureus. The experiment in a line: Antimicrobial activity against methicillin-resistant Staphylococcus aureus clinical isolate with reduced daptomycin susceptibility incubated for 18 hrs by CLSI method. Type of series: functional.
The subject of series [21] is Escherichia coli. The experiment in a line: Induction of plasma membrane permeabilization in Escherichia coli NCTC 10418 at 32 ug/ml measured for 30 mins by propidium iodide staining based fluorescence assay relative to control. Type of series: functional. In short, it runs like this: (§4)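 Mid-log cells (1.5 McFarland) with 4 µM propidium iodide, dark, room temperature: S. aureus in PBS 30 min; E. coli in 5 mM HEPES/20 mM glucose pH 7.2 for 60 min, then 100 mM KCl and 0.5 mM EDTA. Fluorescence (ex 544/em 615 nm) read ~8 min baseline, then ~30 min after compound at 32 µg/mL final.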

The nature of series [22]: Haemolytic activity in sheep erythrocytes at 5 ug/ml incubated for 2 hrs under shaking condition relative to control. Particulars: read-out: Activity. Type of series: ADME, cell-based, Ovis aries, Erythrocyte. In outline:
(§5)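 Compounds in PBS mixed with washed sheep erythrocytes (2% final) at 5 or 50 μg/mL, rocked 2 h at 37 °C, centrifuged; supernatant absorbance at 540 nm. PBS-only value subtracted, then expressed relative to water lysis (100%). Triplicate, means reported.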

The test system of series [23] is Escherichia coli. The experiment in a line: Induction of cytoplasmic membrane depolarization in Escherichia coli NCTC 10418 at 64 ug/ml incubated for 30 mins by diSC35 staining based fluorescence assay relative to control. The series is classed as functional. In short, it runs like this: (§6)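 Mid-log cells (1.5 McFarland) loaded with 4 µM diSC3(5) in the dark at room temperature: S. aureus in PBS 30 min; E. coli in 5 mM HEPES/20 mM glucose pH 7.2 for 60 min, then 100 mM KCl and 0.5 mM EDTA. Baseline fluorescence (ex 620/em 670 nm) ~8 min, then compound added (final 32 µg/mL S. aureus, 64 µg/mL E. coli), tracked ~30 min.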

For series [24], the system named is Staphylococcus aureus. Kind of series: Induction of plasma membrane permeabilization in Staphylococcus aureus ATCC 29213 at 32 ug/ml measured for 30 mins by propidium iodide staining based fluorescence assay relative to control. Type of series: functional. In outline:
as §4

The nature of series [25]: Haemolytic activity in sheep erythrocytes at 50 ug/ml incubated for 2 hrs under shaking condition relative to control. The series is classed as ADME, cell-based, Ovis aries, Erythrocyte. Particulars: read-out: Activity. In outline:
as §5

The test system of series [26] is Staphylococcus aureus. Kind of series: Induction of cytoplasmic membrane depolarization in Staphylococcus aureus ATCC 29213 at 32 ug/ml incubated for 30 mins by diSC35 staining based fluorescence assay relative to control. The series is classed as functional. In outline: as §6
The subject of series [27] is Staphylococcus aureus. The experiment in a line: Bactericidal activity against exponential phase of Staphylococcus aureus ATCC 29213 assessed as reduction in bacterial count at 4 ug/ml measured at 2 hrs by time-kill kinetics assay. Type of series: functional, organism-based.
Series [28] relates to Escherichia coli. The experiment in a line: Induction of plasma membrane permeabilization in Escherichia coli NCTC 10418 at 64 ug/ml measured for 30 mins by propidium iodide staining based fluorescence assay relative to control. Type of series: functional, organism-based.
Where [29] appears, read: ATCC 19606 = CIP 70.34 = JCM 6841, 18 h.
The mark [30] stands for this setting: Klebsiella pneumoniae, 700603, 18 h.

As usually defined, the MIC is the lowest concentration found to suppress growth. Read a low MIC as inhibition by little substance. For orientation: CC50 means the concentration at which the toxic effect on the cells reaches its halfway point.

As for `CC(C)CCOc1ccc2ccccc2c1-c1c(OCc2cn(C[C@@H](CCCCN)NC(=O)CCc3ccccc3)nn2)ccc2ccccc12.Cl`, the MIC is 8 µg/mL in series [1]; greater than 32 µg/mL in series [2] (setting [29]); 8 µg/mL in [3]; 8 µg/mL in [4]; 2 to 4 µg/mL in [5]; 8 µg/mL in series [6]. Moreover, the minimal inhibitory concentration (MIC) in [7] was 4 µg/mL; in series [8] (ATCC 27853, 18 h), greater than 32 µg/mL; in series [9] it was 16 µg/mL; in [10], 32 µg/mL; in [11], 4 µg/mL; in series [12] it was 8 µg/mL. Further, the minimal inhibitory concentration (MIC) is 8 to 16 µg/mL in series [13]; greater than 32 µg/mL in [14] (setting [30]); 16 µg/mL in [15]; greater than 32 µg/mL in series [17] (ATCC 25922, 18 h); 4 µg/mL in series [18]; 32 µg/mL in series [19]. Also, in series [20], the minimal inhibitory concentration (MIC) was 8 µg/mL. Also, the CC50 at 20 h in series [16] worked out at 3.5 µg/mL.
For the compound `CC(C)CCOc1ccc2ccccc2c1-c1c(OCc2cn(C[C@@H](CCCCN)NC(=O)[C@@H](CCCNC(=N)N)NC(=O)Cc3ccc4c(c3)OCO4)nn2)ccc2ccccc12.Cl.Cl`, the MIC came to 4 µg/mL in [1]; 2 µg/mL in series [3]; 4 µg/mL in series [4]; 2 µg/mL in series [5]; 4 µg/mL in [6]; 2 µg/mL in [7]. For the same compound, the minimal inhibitory concentration (MIC) is 4 µg/mL in series [9]; 32 µg/mL in series [10]; 4 µg/mL in series [11]; 4 µg/mL in series [12]; 2 to 4 µg/mL in [13]; 4 µg/mL in series [15]. In addition, the minimal inhibitory concentration (MIC) in series [19] is 8 µg/mL; in series [20], 4 µg/mL.
For the compound `CC(C)CCOc1ccccc1-c1ccccc1OCc1cn(C[C@@H](CCCCN)NC(=O)[C@@H](CCCNC(=N)N)n2cc(CC3CCCCC3)nn2)nn1.Cl.Cl`, the MIC came out at 4 µg/mL in series [1]; 8 µg/mL in series [2] (setting [29]); 4 µg/mL in series [6]; 16 µg/mL in [8] (ATCC 27853, 18 h); 4 µg/mL in series [9]; 4 µg/mL in series [10]. The MIC in series [11] came to 4 µg/mL; in series [14] (setting [30]) it was 16 µg/mL; in series [17] (ATCC 25922, 18 h), 4 µg/mL; in series [18] it was 2 µg/mL; in series [19], 4 µg/mL. The Activity in [21] is 25 - 40%; in [23], 460 - 900%; in series [24] it was 600%; in [26], 120 - 180%. For the same compound, the hemolysis at 2 h, 5 ug/ml in [22] amounted to 1.5%. The hemolysis at 2 h, 50 ug/ml in [25] turned out to be 42.4%. Further, the 50% cytotoxic concentration (CC50) at 20 h in [16] was greater than 32 µg/mL.
As for COLISTIN, the minimum inhibitory concentration (MIC) was found to be 0.25 µg/mL in series [2] (ATCC 19606 = CIP 70.34 = JCM 6841), 0.25 µg/mL in [8], 0.25 µg/mL in series [14] and 0.125 µg/mL in series [17]. In addition, the Activity in series [23] was 400%; in [27], less than 1000 CFU/mL; in series [28], 75%.
